Test results from ChEMBL document CHEMBL4808182, “Discovery of the Soluble Guanylate Cyclase Activator Runcaciguat (BAY 1101042)” (J Med Chem, 2021).
Calls of active or inactive are those of the source. The rule behind the calls is not given here.

How the values were obtained:
[1] = tested on: Rattus norvegicus; assay: In vivo activation of sGC in po dosed renin-transgenic rat carrying [RenTG(mRRen2)27] gene assessed as decrease in mortality pretreated with NO-synthase inhibitor L-NAME followed by compound administration twice daily for 21 days and measured on day 1, 8 and 15; assay type: functional, organism-based; details: dose 1-10 mg/kg, time 21.0 day
How it was run: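 L-NAME-treated renin transgenic rats were dosed at 1, 3 or 10 mg/kg BID, with placebo controls (n = 24 placebo, 18 per dose). Mortality was recorded.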

[2] = Blood clearance in Wistar rat at 0.3 mg/kg, iv measured up to 24 hrs by LC-MS analysis; assay type: ADME, organism-based; details: whole blood
How it was run: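 Rats dosed iv at 0.3 mg/kg; blood clearance determined.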

[3] = tested on: Rattus norvegicus; assay: In vivo activation of sGC in po dosed renin-transgenic rat carrying [RenTG(mRRen2)27] gene assessed as decrease in proteinuria pretreated with NO-synthase inhibitor L-NAME followed by compound administration twice daily for 21 days; assay type: functional, organism-based; details: dose 1-10 mg/kg, time 21.0 day
How it was run: (§1)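 L-NAME-treated renin transgenic rats were dosed BID. At study end, protein-to-creatinine ratio (mg/mmol) came from urinary protein and creatinine. Creatinine clearance (mL/min) came from plasma and urinary creatinine plus urine volume.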

[4] = tested on: Rattus norvegicus; assay: Effect on heart rate in spontaneous hypertensive Wistar rat at 0.1 mg/kg, po by radiotelemetry; assay type: functional, organism-based
How it was run: (§2)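 Spontaneously hypertensive rats were given single oral doses of 0.1–3.0 mg/kg. Mean arterial pressure and heart rate were monitored for at least 24 h post dose, as % change.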

[5] = Blood clerance in cynomolgus monkey at 0.1 mg/kg, iv measured up to 24 hrs by LC-MS analysis; assay type: ADME, organism-based, Macaca fascicularis; details: whole blood
[6] = target: T1, Guanylate cyclase soluble subunit alpha-1 (Rattus norvegicus) (UniProt P19686); assay: Activation of recombinant rat sGC alpha1 subunit expressed in CHO cells assessed as induction of [32P-cGMP] formation by measuring efficacy using alpha-[32P-GTP] as substrate measured after 6 mins by luminescence assay relative to control; assay type: cell-based; details: filed as activator
T1 sequence (whole entry): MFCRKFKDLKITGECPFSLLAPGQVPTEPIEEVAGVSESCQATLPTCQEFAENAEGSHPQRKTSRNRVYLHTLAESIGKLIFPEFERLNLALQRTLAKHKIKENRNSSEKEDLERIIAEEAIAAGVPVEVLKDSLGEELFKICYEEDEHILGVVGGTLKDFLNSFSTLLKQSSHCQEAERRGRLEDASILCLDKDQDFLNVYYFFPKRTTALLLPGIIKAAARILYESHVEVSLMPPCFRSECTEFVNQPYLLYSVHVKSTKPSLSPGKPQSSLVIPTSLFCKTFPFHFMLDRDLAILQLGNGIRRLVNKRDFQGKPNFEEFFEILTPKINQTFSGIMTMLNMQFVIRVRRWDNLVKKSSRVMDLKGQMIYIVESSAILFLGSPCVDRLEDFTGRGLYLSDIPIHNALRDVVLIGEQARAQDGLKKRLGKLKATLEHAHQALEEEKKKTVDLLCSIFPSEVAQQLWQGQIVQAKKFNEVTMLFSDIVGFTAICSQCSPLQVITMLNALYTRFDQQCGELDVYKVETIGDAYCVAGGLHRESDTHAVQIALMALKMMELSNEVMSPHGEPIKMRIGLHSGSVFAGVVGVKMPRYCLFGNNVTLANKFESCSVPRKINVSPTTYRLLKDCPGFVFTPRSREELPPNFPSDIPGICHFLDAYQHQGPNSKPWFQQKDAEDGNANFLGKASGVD

[7] = Oral bioavailability in Beagle dog at 0.1 mg/kg measured up to 24 hrs by LC-MS analysis; assay type: ADME, organism-based, Canis lupus familiaris; details: in vivo
[8] = Volume of distribution at steady state in cynomolgus monkey at 0.1 mg/kg, iv measured up to 24 hrs by LC-MS analysis; assay type: ADME, organism-based, Macaca fascicularis; details: in vivo, read-out: Vdss
[9] = tested on: Rattus norvegicus; assay: In vivo activation of sGC in po dosed renin-transgenic rat carrying [RenTG(mRRen2)27] gene assessed as increase in creatinine clearance pretreated with NO-synthase inhibitor L-NAME followed by compound administration twice daily for 21 days; assay type: functional, organism-based; details: dose 1-10 mg/kg, time 21.0 day; how it was run: as §1
[10] = Activation of recombinant rat sGC expressed in CHO cells pretreated with ODQ for 3 hrs followed by compound treatment by luminescence assay; assay type: cell-based
[11] = tested on: Rattus norvegicus; assay: Effect on tachycardia reflex in normotensive Wistar rat at 1 to 10 mg/kg, po by radiotelemetry; assay type: functional, organism-based; details: dose 1-10 mg/kg
How it was run: (§3)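 Conscious normotensive rats with telemetric implants received oral doses of 1, 3 or 10 mg/kg. Mean arterial pressure and heart rate were recorded continuously beyond 24 h.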

[12] = tested on: CHO; assay: Activation of recombinant rat sGC expressed in CHO cells in presence of NO-donor S-nitroso N-acetyL-penicillamine by luminescence assay; assay type: cell-based; details: filed as activator
How it was run: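 Rat sGC-overexpressing CHO reporter cells were treated with test compound combined with NO donor SNAP, and the luminescence signal was read.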

[13] = tested on: Coronary artery; assay: Vasorelaxant activity in porcine coronary artery assessed as inhibition of U-46619-induced contractions; assay type: functional, tissue-based; details: Sus scrofa
[14] = tested on: Saphenous artery; assay: Vasorelaxant activity in Chinchilla rabbit saphenous artery assessed as inhibition of phenylephrine-induced contractions; assay type: functional, tissue-based; details: Oryctolagus cuniculus
[15] = species on record: Rattus norvegicus; assay: Effect on left ventricular diastolic pressure in Wistar rat; assay type: functional
How it was run: (§4)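 Rat hearts in Langendorff perfusion were exposed to 10 nM–10 μM. Coronary perfusion pressure, heart rate, LVDP and +dp/dt were recorded.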

[16] = Half life in Beagle dog at 0.3 mg/kg, iv measured up to 24 hrs by LC-MS analysis; assay type: ADME, organism-based, Canis lupus familiaris; details: in vivo
[17] = tested on: Rattus norvegicus; assay: Reduction in blood pressure in normotensive Wistar rat at 10 mg/kg, po by radiotelemetry relative to control; assay type: functional; set-up: scale not given: the % may be the effect or the level left; how it was run: as §3
[18] = target: T1, Guanylate cyclase soluble subunit alpha-1 (Rattus norvegicus); assay: Activation of recombinant rat sGC alpha1 subunit expressed in CHO cells assessed as induction of [32P-cGMP] formation by measuring fold change at 0.01 uM using alpha-[32P-GTP] as substrate measured after 6 mins by luminescence assay; details: filed as activator
How it was run: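 Highly purified recombinant sGC enzyme was tested for stimulation of cGMP production across 0.01 to 100 μM of compound. The read-out was fold activation over basal enzyme activity. The method followed earlier published sGC stimulator/activator characterization.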

[19] = species on record: Rattus norvegicus; assay: Effect on heart rate in Wistar rat; assay type: functional; how it was run: as §4
[20] = Induction of CYP3A4 in human hepatocytes using phenacetin as substrate incubated for 60 mins by LC-MS/MS analysis; details: 1 h
[21] = tested on: Rattus norvegicus; assay: Increase in heart rate in spontaneous hypertensive Wistar rat at 0.1 to 3 mg/kg, po by radiotelemetry relative to control; assay type: functional; details: dose 0.1-3 mg/kg; how it was run: as §2
[22] = tested on: Heart; assay: Reduction in coronary perfusion pressure in heart isolated from Wistar rat; assay type: functional, tissue-based; details: dose 0.01-10 µM; how it was run: as §4
[23] = tested on: Rattus norvegicus; assay: In vivo activation of sGC in Wistar rate assessed as decrease in blood pressure at 0.03 to 0.1 mg/kg, iv administered as bolus injection; assay type: functional, organism-based; details: dose 0.03-0.1 mg/kg
How it was run: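 Anaesthetized rats received an iv bolus of 0.03 or 0.1 mg/kg, with or without ODQ pretreatment. Blood pressure and heart rate were recorded over time.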

[24] = tested on: Rattus norvegicus; assay: Effect on blood pressure in normotensive Wistar rat at 1 to 3 mg/kg, po by radiotelemetry; assay type: functional, organism-based; details: dose 1-3 mg/kg

clearance [2]: 3.5 mL/min/kg
clearance [5]: 2.67 mL/min/kg
Efficacy [6]: 58%
bioavailability [7]: 48%
Vd [8]: 1.4 L/kg
EC50 [10]: 0.0021 µM
IC50 [13]: 0.137 µM
IC50 [14]: 0.199 µM
half-life [16]: 4.3 h
fold change (FC) [18]: 2.6
Activity [20]: 256 nM
Compound: C[C@H]([C@H](C(=O)Nc1cc([C@@H](CC(=O)O)C2CC2)ccc1Cl)c1ccc(Cl)cc1)C(F)(F)F [RUNCACIGUAT]
Activity [1]: Dose-Dependent Effect
Activity [3]: Dose-Dependent Effect
Activity [4]: inactive
Activity [9]: Dose-Dependent Effect
Activity [11]: Active
Activity [12]: Active
Activity [15]: inactive
Activity [17]: <=15%
Activity [19]: inactive
Activity [21]: <=20%
Activity [22]: Dose-Dependent Effect
Activity [23]: Dose-Dependent Effect
Activity [24]: inactive
